How the values were obtained:
Format in all cases: functional
EKVX [1] = assay: Growth inhibition of human EKVX cells at 10 uM after 48 hrs by sulforhodamine B assay; conditions: read-out: GI
How it was run: (§1)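 NCI one-dose primary screen at 10 (printed mM) across the 60-line panel. Cells in RPMI 1640 with 5% FBS and 2 mM L-glutamine, plated at 5000–40,000 cells/well and incubated 24 h before dosing. Exposure 48 h at 37 °C, 5% CO2. Adherent cells were fixed with cold TCA, suspension cells fixed after settling. SRB stain, absorbance 515 nm. Reported as percent growth of treated cells relative to control.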

OVCAR-3 = assay: Cytotoxicity against human OVCAR3 cells after 48 hrs by sulforhodamine B assay; conditions: OVCAR-3, 48 h
How it was run: (§2)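 NCI 60-panel screen. Cells were grown in RPMI 1640 with 5% FBS and L-glutamine and plated at 5000–40,000 cells/well according to doubling time. They were preincubated 24 h at 37 °C, 5% CO2, then exposed 48 h to five 10-fold dilutions. Adherent cells were fixed with cold TCA, final 10%; suspension cells were fixed after settling. Cells were stained with 0.4% SRB and read at 515 nm. Tz/C/Ti growth curves gave GI50, TGI and LC50.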

MDA-MB-435 = assay: Cytotoxicity against human MDA-MB-435 cells after 48 hrs by sulforhodamine B assay; conditions: MDA-MB-435, 48 h; how it was run: as §2
HT-29 = assay: Cytotoxicity against human HT-29 cells after 48 hrs by sulforhodamine B assay; conditions: HT-29, 48 h; how it was run: as §2
MCF7 = assay: Growth inhibition of human MCF7 cells at 10 uM after 48 hrs by sulforhodamine B assay; conditions: MCF7, 48 h, read-out: GI; how it was run: as §1
U-251 = assay: Cytotoxicity against human U251 cells after 48 hrs by sulforhodamine B assay; conditions: U-251, 48 h
How it was run: (§3)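 NCI 60 panel five-dose screen. Cells in RPMI 1640 with 5% FBS and 2 mM L-glutamine, plated at 5000–40,000 cells/well and preincubated 24 h. Compounds were tested at five 10-fold concentrations (0.01–100) for 48 h at 37 °C, 5% CO2. Cells were fixed with TCA and stained with SRB, absorbance 515 nm. GI50, TGI and LC50 were taken from % growth curves against time-zero and control.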

SW-620 [2] = assay: Growth inhibition of human SW620 cells at 10 uM after 48 hrs by sulforhodamine B assay; conditions: SW-620, 48 h, read-out: GI
How it was run: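 NCI-60 single-dose screen. Cells grown in RPMI 1640 with 5% FBS and L-glutamine, plated at 5000–40,000 cells/well by doubling time, and preincubated 24 h at 37 °C, 5% CO2. Compound stocks in DMSO, added at one concentration, then incubated 48 h. Adherent cells fixed with cold TCA (10% final), stained with 0.4% SRB, dye solubilized in 10 mM Tris base, A515 read. Reported as percent growth relative to untreated control.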

SF-539 [3] = assay: Cytotoxicity against human SF539 cells after 48 hrs by sulforhodamine B assay; conditions: SF-539, 48 h; how it was run: as §2
UACC-62 = assay: Cytotoxicity against human UACC62 cells after 48 hrs by sulforhodamine B assay; conditions: UACC-62, 48 h; how it was run: as §3
SF-295 = assay: Growth inhibition of human SF295 cells at 10 uM after 48 hrs by sulforhodamine B assay; conditions: SF-295, 48 h, read-out: GI; how it was run: as §1
SF-539 [4] = assay: Growth inhibition of human SF539 cells at 10 uM after 48 hrs by sulforhodamine B assay; conditions: SF-539, 48 h, read-out: GI; how it was run: as §1
OVCAR-8 = assay: Cytotoxicity against human OVCAR8 cells after 48 hrs by sulforhodamine B assay; conditions: OVCAR-8, 48 h; how it was run: as §2
SNB-75 = assay: Cytotoxicity against human SNB75 cells after 48 hrs by sulforhodamine B assay; conditions: SNB-75, 48 h; how it was run: as §2
SK-MEL-2 = assay: Growth inhibition of human SK-MEL-2 cells at 10 uM after 48 hrs by sulforhodamine B assay; conditions: SK-MEL-2, 48 h, read-out: GI; how it was run: as §1
NCI-H23 = assay: Cytotoxicity against human NCI-H23 cells after 48 hrs by sulforhodamine B assay; conditions: NCI-H23, 48 h; how it was run: as §2
A498 = assay: Cytotoxicity against human A498 cells after 48 hrs by sulforhodamine B assay; conditions: A498, 48 h; how it was run: as §2
TK-10 = assay: Cytotoxicity against human TK10 cells after 48 hrs by sulforhodamine B assay; conditions: TK-10, 48 h; how it was run: as §3
LOX IMVI = assay: Growth inhibition of human LOXIMVI cells at 10 uM after 48 hrs by sulforhodamine B assay; conditions: read-out: GI; how it was run: as §1
EKVX [5] = assay: Cytotoxicity against human EKVX cells after 48 hrs by sulforhodamine B assay; how it was run: as §2
NCI-H460 = assay: Growth inhibition of human NCI-H460 cells at 10 uM after 48 hrs by sulforhodamine B assay; conditions: NCI-H460, 48 h, read-out: GI; how it was run: as §1
Malme-3M = assay: Growth inhibition of human MALME-3M cells at 10 uM after 48 hrs by sulforhodamine B assay; conditions: read-out: GI; how it was run: as §1
SF-268 [6] = assay: Cytotoxicity against human SF268 cells after 48 hrs by sulforhodamine B assay; conditions: SF-268, 48 h; how it was run: as §2
SF-268 [7] = assay: Growth inhibition of human SF268 cells at 10 uM after 48 hrs by sulforhodamine B assay; conditions: SF-268, 48 h, read-out: GI; how it was run: as §1
SW-620 [8] = assay: Cytotoxicity against human SW620 cells after 48 hrs by sulforhodamine B assay; conditions: SW-620, 48 h; how it was run: as §2
A549 = assay: Cytotoxicity against human A549 cells after 48 hrs by sulforhodamine B assay; conditions: A549, 48 h; how it was run: as §2
RPMI-8226 = assay: Cytotoxicity against human RPMI8226 cells after 48 hrs by sulforhodamine B assay; conditions: RPMI-8226, 48 h; how it was run: as §2
NCI-H226 = assay: Growth inhibition of human NCI-H226 cells at 10 uM after 48 hrs by sulforhodamine B assay; conditions: NCI-H226, 48 h, read-out: GI; how it was run: as §1
SN12C = assay: Cytotoxicity against human SN12C cells after 48 hrs by sulforhodamine B assay; how it was run: as §2
[9] = read-out: LC50 (the source's name)

## O=C(CCc1nnc(-c2ccc(Cl)cc2Cl)o1)c1nc2ccccc2[nH]1
EKVX [1]
  inhibition of growth at 10 µM: 39%
OVCAR-3
  GI50: 5.63 µM
  TGI: 24.8 µM
OVCAR-3; [9]
  CC50: 90.7 µM
MDA-MB-435
  GI50: 2 µM
  TGI: 4.77 µM
MDA-MB-435; [9]
  CC50: 100 µM
HT-29
  GI50: 3.77 µM
  TGI: 55.1 µM
HT-29; [9]
  CC50: 100 µM
MCF7
  inhibition of growth at 10 µM: 55.3%
U-251
  GI50: 10.9 µM
  TGI: 77.6 µM
U-251; [9]
  CC50: 100 µM
SW-620 [2]
  inhibition of growth at 10 µM: 64.2%
SF-539 [3]
  GI50: 10.5 µM
  TGI: 39.6 µM
SF-539 [3]; [9]
  CC50: 100 µM
UACC-62
  GI50: 3.34 µM
  TGI: 27.8 µM
UACC-62; [9]
  CC50: 100 µM
SF-295
  inhibition of growth at 10 µM: 40.5%
SF-539 [4]
  inhibition of growth at 10 µM: 4.76%
OVCAR-8
  GI50: 9.26 µM
  TGI: 100 µM
OVCAR-8; [9]
  CC50: 100 µM
SNB-75
  GI50: 18.7 µM
SNB-75; [9]
  CC50: 100 µM
SK-MEL-2
  inhibition of growth at 10 µM: 40.6%
NCI-H23
  GI50: 3.23 µM
  TGI: 63.2 µM
NCI-H23; [9]
  CC50: 100 µM
A498
  GI50: 1.53 µM
  TGI: 10.1 µM
A498; [9]
  CC50: 100 µM
TK-10
  GI50: 16.4 µM
  TGI: 100 µM
TK-10; [9]
  CC50: 100 µM
LOX IMVI
  inhibition of growth at 10 µM: 44.9%
EKVX [5]
  GI50: 5.48 µM
  TGI: 100 µM
EKVX [5]; [9]
  CC50: 100 µM
NCI-H460
  inhibition of growth at 10 µM: 22.7%
Malme-3M
  inhibition of growth at 10 µM: 20.7%
SF-268 [6]
  GI50: 7.3 µM
  TGI: 46.6 µM
SF-268 [6]; [9]
  CC50: 100 µM
SF-268 [7]
  inhibition of growth at 10 µM: 31.9%
SW-620 [8]
  GI50: 3.46 µM
  TGI: 16.3 µM
SW-620 [8]; [9]
  CC50: 74.3 µM
A549
  GI50: 10.4 µM
  TGI: 100 µM
A549; [9]
  CC50: 100 µM
RPMI-8226
  GI50: 3.61 µM
  TGI: 23.3 µM
RPMI-8226; [9]
  CC50: 100 µM
NCI-H226
  inhibition of growth at 10 µM: 16.3%
SN12C
  GI50: 6.22 µM
  TGI: 56.9 µM
SN12C; [9]
  CC50: 100 µM

Reference: ChEMBL document CHEMBL2040797, “Synthesis of benzimidazoles bearing oxadiazole nucleus as anticancer agents” (2012)
